We go through seven compounds from ChEMBL document CHEMBL1152280 (J Med Chem, 2008).

Where a SMILES comes first, the peptide text is derived from it. [ ]: non-standard residue; d: D form. Leu(5,5,5,5',5',5'-F6) = N[C@@H](CC(C(F)(F)F)C(F)(F)F)C(=O)O

Data set [1] in a line: Stability in presence of DPP4 assessed as peptide degradation after 24 hrs by HPLC. The format is ADME. An outline of the steps: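 Peptides (10 μM) incubated with DPP IV (20 units/L, activity calibrated on Gly-Pro-p-nitroanilide at 410 nm) in 50 mM Tris·HCl, 1 mM EDTA, pH 7.6, 37 °C, sampled over 200 min and up to 24 h. Samples were quenched in 0.2% TFA and run on C18 RP-HPLC (CH3CN/H2O/0.1% TFA, 230 nm). First-order k was fitted from ln[A] versus time, and fragments were identified by ESI-MS.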

For another data set, the species on record is Mus musculus. Put plainly: Toxicity in C57BL/6 mouse assessed as effect on body weight after 5 days. The format is organism-based. As to conditions: in vivo, 120 h.

As to `CC[C@H](C)[C@H](NC(=O)[C@H](Cc1ccccc1)NC(=O)[C@H](CCC(=O)O)NC(=O)[C@H](CCCCN)NC(=O)[C@H](C)NC(=O)[C@H](C)NC(=O)[C@H](CCC(N)=O)NC(=O)CNC(=O)[C@H](CCC(=O)O)NC(=O)[C@H](CC(C)C)NC(=O)[C@H](Cc1ccc(O)cc1)NC(=O)[C@H](CO)NC(=O)[C@H](CO)NC(=O)[C@@H](NC(=O)[C@H](CC(=O)O)NC(=O)[C@H](CO)NC(=O)[C@@H](NC(=O)[C@H](Cc1ccccc1)NC(=O)[C@@H](NC(=O)CNC(=O)[C@H](CC(C(F)(F)F)C(F)(F)F)NC(=O)[C@H](CC(C(F)(F)F)C(F)(F)F)NC(=O)[C@@H](N)Cc1cnc[nH]1)[C@@H](C)O)[C@@H](C)O)C(C)C)C(=O)N[C@@H](C)C(=O)N[C@@H](Cc1c[nH]c2ccccc12)C(=O)N[C@@H](CC(C)C)C(=O)N[C@H](C(=O)N[C@@H](CCCCN)C(=O)NCC(=O)N[C@@H](CCCNC(=N)N)C(N)=O)C(C)C`, in data set [1], the Stability result is listed as “Stable”. Also, the Activity entry in the data set listed under Mus musculus was “Non-toxic”.
Take `CC[C@H](C)[C@H](NC(=O)[C@H](CC(C(F)(F)F)C(F)(F)F)NC(=O)[C@H](CCC(=O)O)NC(=O)[C@H](CCCCN)NC(=O)[C@H](C)NC(=O)[C@H](C)NC(=O)[C@H](CCC(N)=O)NC(=O)CNC(=O)[C@H](CCC(=O)O)NC(=O)[C@H](CC(C)C)NC(=O)[C@H](Cc1ccc(O)cc1)NC(=O)[C@H](CO)NC(=O)[C@H](CO)NC(=O)[C@@H](NC(=O)[C@H](CC(=O)O)NC(=O)[C@H](CO)NC(=O)[C@@H](NC(=O)[C@H](Cc1ccccc1)NC(=O)[C@@H](NC(=O)CNC(=O)[C@H](CCC(=O)O)NC(=O)[C@H](C)NC(=O)[C@@H](N)Cc1cnc[nH]1)[C@@H](C)O)[C@@H](C)O)C(C)C)C(=O)N[C@@H](C)C(=O)N[C@@H](Cc1c[nH]c2ccccc12)C(=O)N[C@@H](CC(C)C)C(=O)N[C@H](C(=O)N[C@@H](CCCCN)C(=O)NCC(=O)N[C@@H](CCCN=C(N)N)C(=O)O)C(C)C`: the Activity entry in the data set filed under Mus musculus was “Non-toxic”.
On the same count and under the same terms, next, `CC(C)C[C@H](NC(=O)[C@H](Cc1ccc(O)cc1)NC(=O)[C@H](CO)NC(=O)[C@H](CO)NC(=O)[C@@H](NC(=O)[C@H](CC(=O)O)NC(=O)[C@H](CO)NC(=O)[C@@H](NC(=O)[C@H](Cc1ccccc1)NC(=O)[C@@H](NC(=O)CNC(=O)[C@H](CCC(=O)O)NC(=O)[C@H](C)NC(=O)[C@@H](N)Cc1cnc[nH]1)[C@@H](C)O)[C@@H](C)O)C(C)C)C(=O)N[C@@H](CCC(=O)O)C(=O)NCC(=O)N[C@@H](CCC(N)=O)C(=O)N[C@@H](C)C(=O)N[C@@H](C)C(=O)N[C@@H](CCCCN)C(=O)N[C@@H](CCC(=O)O)C(=O)N[C@@H](Cc1ccccc1)C(=O)N[C@@H](CC(C(F)(F)F)C(F)(F)F)C(=O)N[C@@H](C)C(=O)N[C@@H](Cc1c[nH]c2ccccc12)C(=O)N[C@@H](CC(C)C)C(=O)N[C@H](C(=O)N[C@@H](CCCCN)C(=O)NCC(=O)N[C@@H](CCCNC(=N)N)C(N)=O)C(C)C`: “Non-toxic”.
In the case of `CC[C@H](C)[C@H](NC(=O)[C@H](Cc1ccccc1)NC(=O)[C@H](CCC(=O)O)NC(=O)[C@H](CCCCN)NC(=O)[C@H](C)NC(=O)[C@H](C)NC(=O)[C@H](CCC(N)=O)NC(=O)CNC(=O)[C@H](CCC(=O)O)NC(=O)[C@H](CC(C)C)NC(=O)[C@H](Cc1ccc(O)cc1)NC(=O)[C@H](CO)NC(=O)[C@H](CO)NC(=O)[C@@H](NC(=O)[C@H](CC(=O)O)NC(=O)[C@H](CO)NC(=O)[C@@H](NC(=O)[C@H](Cc1ccccc1)NC(=O)[C@@H](NC(=O)CNC(=O)[C@H](CCC(=O)O)NC(=O)[C@H](CC(C(F)(F)F)C(F)(F)F)NC(=O)[C@@H](N)Cc1cnc[nH]1)[C@@H](C)O)[C@@H](C)O)C(C)C)C(=O)N[C@@H](C)C(=O)N[C@@H](Cc1c[nH]c2ccccc12)C(=O)N[C@@H](CC(C)C)C(=O)N[C@H](C(=O)N[C@@H](CCCCN)C(=O)NCC(=O)N[C@@H](CCCNC(=N)N)C(N)=O)C(C)C`, in data set [1], the Stability entry is “Stable”. In addition, in the data set listed under Mus musculus, the Activity result is on record as “Non-toxic”.
Take `CC[C@H](C)[C@H](NC(=O)[C@H](Cc1ccccc1)NC(=O)[C@H](CCC(=O)O)NC(=O)[C@H](CCCCN)NC(=O)[C@H](C)NC(=O)[C@H](C)NC(=O)[C@H](CCC(N)=O)NC(=O)CNC(=O)[C@H](CCC(=O)O)NC(=O)[C@H](CC(C)C)NC(=O)[C@H](Cc1ccc(O)cc1)NC(=O)[C@H](CO)NC(=O)[C@H](CO)NC(=O)[C@@H](NC(=O)[C@H](CC(=O)O)NC(=O)[C@H](CO)NC(=O)[C@@H](NC(=O)[C@H](Cc1ccccc1)NC(=O)[C@@H](NC(=O)CNC(=O)[C@H](CCC(=O)O)NC(=O)[C@H](C)NC(=O)[C@@H](N)Cc1cnc[nH]1)[C@@H](C)O)[C@@H](C)O)C(C)C)C(=O)N[C@@H](C)C(=O)N[C@@H](Cc1c[nH]c2ccccc12)C(=O)N[C@@H](CC(C(F)(F)F)C(F)(F)F)C(=O)N[C@H](C(=O)N[C@@H](CCCCN)C(=O)NCC(=O)N[C@@H](CCCNC(=N)N)C(N)=O)C(C)C`: the Activity result in the data set filed under Mus musculus is reported as “Non-toxic”.
For the compound `CC[C@H](C)[C@H](NC(=O)[C@H](Cc1ccccc1)NC(=O)[C@H](CCC(=O)O)NC(=O)[C@H](CCCCN)NC(=O)[C@H](C)NC(=O)[C@H](C)NC(=O)[C@H](CCC(N)=O)NC(=O)CNC(=O)[C@H](CCC(=O)O)NC(=O)[C@H](CC(C)C)NC(=O)[C@H](Cc1ccc(O)cc1)NC(=O)[C@H](CO)NC(=O)[C@H](CO)NC(=O)[C@@H](NC(=O)[C@H](CC(=O)O)NC(=O)[C@H](CO)NC(=O)[C@@H](NC(=O)[C@H](Cc1ccccc1)NC(=O)[C@@H](NC(=O)[C@H](CC(C(F)(F)F)C(F)(F)F)NC(=O)[C@H](CCC(=O)O)NC(=O)[C@H](C)NC(=O)[C@@H](N)Cc1cnc[nH]1)[C@@H](C)O)[C@@H](C)O)C(C)C)C(=O)N[C@@H](C)C(=O)N[C@@H](Cc1c[nH]c2ccccc12)C(=O)N[C@@H](CC(C)C)C(=O)N[C@H](C(=O)N[C@@H](CCCCN)C(=O)NCC(=O)N[C@@H](CCCN=C(N)N)C(N)=O)C(C)C`, in the data set listed under Mus musculus, the Activity result is “Non-toxic”.
On the same count and under the same terms, the same measure for `CC[C@H](C)[C@H](NC(=O)[C@H](Cc1ccccc1)NC(=O)[C@H](CCC(=O)O)NC(=O)[C@H](CCCCN)NC(=O)[C@H](C)NC(=O)[C@H](C)NC(=O)[C@H](CCC(N)=O)NC(=O)CNC(=O)[C@H](CCC(=O)O)NC(=O)CNC(=O)[C@H](CC(C)C)NC(=O)[C@H](Cc1ccc(O)cc1)NC(=O)[C@H](CO)NC(=O)[C@H](CO)NC(=O)[C@@H](NC(=O)[C@H](CC(=O)O)NC(=O)[C@H](CO)NC(=O)[C@@H](NC(=O)[C@H](Cc1ccccc1)NC(=O)[C@@H](NC(=O)CNC(=O)[C@H](CC(C(F)(F)F)C(F)(F)F)NC(=O)[C@H](C)NC(=O)[C@@H](N)Cc1cnc[nH]1)[C@@H](C)O)[C@@H](C)O)C(C)C)C(=O)N[C@@H](C)C(=O)N[C@@H](Cc1c[nH]c2ccccc12)C(=O)N[C@@H](CC(C)C)C(=O)N[C@H](C(=O)N[C@@H](CCCCN)C(=O)NCC(=O)N[C@@H](CCCNC(=N)N)C(N)=O)C(C)C` (H-HA[Leu(5,5,5,5',5',5'-F6)]GTFTSDVSSYLGEGQAAKEFIAWLVKGR-NH2): “Non-toxic”.
